# Assay results from ChEMBL document CHEMBL1137580, “Synthesis, potency, and in vivo profiles of quinoline containing histamine H3 receptor inverse agonists” (J Med Chem, 2007).
# The source made the active and inactive calls. The calls are words filed in the database; no cut-off is given here.
# How the values were obtained:
# [1] = Protein binding in monkey plasma; type: ADME, cell-free, Macaca mulatta; conditions: rhesus monkey, read-out: PPB (converted)
# [2] = Protein binding in rat plasma; type: ADME, cell-free; conditions: read-out: PPB (converted)
# [3] = Ratio of drug level in brain to blood in rat at 1 mg/kg, iv; type: ADME, organism-based; set-up: dose 1 mg/kg, route intravenous
# Outline: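 Rats given 1 mg/kg i.v.; brain and plasma concentrations measured 1 h after dosing by HPLC-MS, and the brain-to-plasma ratio was taken from these; n ≥ 3 animals.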
# [4] = Half life in rat at 1 mg/kg, iv; type: ADME, organism-based; set-up: dose 1 mg/kg, route intravenous; conditions: in vivo
# Rattus norvegicus [5] = assay: Volume of distribution in rat at 1 mg/kg, iv; type: ADME, organism-based; set-up: dose 1 mg/kg, route intravenous; conditions: in vivo
# [6] = Clearance in rat at 1 mg/kg, iv; type: ADME, organism-based; set-up: dose 1 mg/kg, route intravenous; conditions: in vivo
# [7] = Oral bioavailability in rat at 1 mg/kg; type: ADME, organism-based; conditions: in vivo
# Outline: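 Oral dosing in rats at 1 mg/kg, n = 3 animals; F (%) given as mean, SEM <20% of mean unless stated.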
# Brain [8] = assay: Drug level in mouse brain at 1 mg/kg, ip; type: ADME, organism-based; set-up: dose 1 mg/kg, route intraperitoneal; conditions: in vivo
# Outline: (§1)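 Mice dosed i.p. at 1 mg/kg; brain and blood sampled 1 h after dosing, concentrations by HPLC-MS; n ≥ 3, SEM <11% of mean unless stated.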
# [9] = Ratio of drug level in brain to blood in mouse at 1 mg/kg, ip; type: ADME, organism-based; set-up: dose 1 mg/kg, route intraperitoneal; outline: as §1
# Brain [10] = assay: Drug level in rat brain at 1 mg/kg, iv; type: ADME, organism-based; set-up: dose 1 mg/kg, route intravenous; conditions: in vivo
# Outline: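 Rats dosed i.v. at 1 mg/kg; brain concentration measured 1 h post-dose by HPLC-MS; n ≥ 3, SEM <11% of mean unless stated.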
# [11] = Protein binding in dog plasma; type: ADME, cell-free, Canis lupus familiaris; conditions: read-out: PPB (converted)
# Rattus norvegicus [12] = assay: Memory enhancing effect in ip dosed adult rat by social recognition memory method; type: functional, organism-based
# Outline: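 Adult rat explores a juvenile 5 min, separated 2 h, re-exposed 5 min; compound or saline i.p. right after first exposure; investigation ratio (second/first time); ciproxifan 1 mg/kg standard; n ≥ 12, Dunnett's post hoc, P < 0.05; efficacious doses in mg/kg.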
# Rattus norvegicus [13] = assay: Memory enhancing effect in ip dosed adult rat by five trial inhibitory avoidance method; type: functional, organism-based
# Rattus norvegicus [14] = assay: Memory enhancing effect in ip dosed rat by five trial inhibitory avoidance method at 3 mg/kg; type: functional, organism-based; set-up: dose 3 mg/kg
# Plasma [15] = assay: Drug level in rat plasma at 0.3 mg/kg; type: ADME, organism-based; set-up: dose 0.3 mg/kg; conditions: in vivo
# L-type calcium channel = L-type calcium channel (Homo sapiens, UniProt O60840+Q01668+Q13698+Q13936); assay: Inhibition of human L-type calcium channel at 10 uM
# [16] = target: T1, Muscarinic acetylcholine receptor M4 (Homo sapiens) (UniProt P08173); assay: Inhibition of human muscarinic M4 receptor at 10 uM
# T1 sequence (whole entry): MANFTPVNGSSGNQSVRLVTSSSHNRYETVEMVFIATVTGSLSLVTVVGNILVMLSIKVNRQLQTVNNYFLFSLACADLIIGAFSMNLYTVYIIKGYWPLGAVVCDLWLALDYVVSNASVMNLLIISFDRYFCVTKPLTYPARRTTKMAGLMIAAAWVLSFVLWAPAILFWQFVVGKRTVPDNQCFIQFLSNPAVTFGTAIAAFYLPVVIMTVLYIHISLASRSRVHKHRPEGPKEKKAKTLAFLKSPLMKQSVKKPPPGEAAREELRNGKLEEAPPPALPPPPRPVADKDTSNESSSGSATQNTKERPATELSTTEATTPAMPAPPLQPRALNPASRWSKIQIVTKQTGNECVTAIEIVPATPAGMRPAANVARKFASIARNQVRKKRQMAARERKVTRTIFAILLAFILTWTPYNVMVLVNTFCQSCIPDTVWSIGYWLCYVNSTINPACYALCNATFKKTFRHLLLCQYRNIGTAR
# [17] = target: T2, Adenosine receptor A3 (Homo sapiens) (UniProt P0DMS8); assay: Inhibition of human adenosine A3 receptor at 10 uM
# T2 sequence (whole entry): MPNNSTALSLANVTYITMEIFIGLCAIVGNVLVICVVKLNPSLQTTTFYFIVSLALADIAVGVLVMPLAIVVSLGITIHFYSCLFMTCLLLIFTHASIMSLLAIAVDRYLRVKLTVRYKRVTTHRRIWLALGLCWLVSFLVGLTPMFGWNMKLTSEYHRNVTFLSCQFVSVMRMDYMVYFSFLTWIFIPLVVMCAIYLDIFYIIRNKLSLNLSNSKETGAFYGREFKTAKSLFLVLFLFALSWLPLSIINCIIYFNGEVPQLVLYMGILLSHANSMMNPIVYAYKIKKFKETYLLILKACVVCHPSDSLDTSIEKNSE
# Homo sapiens = species: Homo sapiens; assay: Inhibition of human sigma receptor at 10 uM
# Cytochrome P450 1A2 = target: T3, Cytochrome P450 1A2 (Homo sapiens, UniProt P05177); assay: Inhibition of CYP1A2 at 10 to 20 uM; type: ADME
# T3 sequence (P05177 whole entry): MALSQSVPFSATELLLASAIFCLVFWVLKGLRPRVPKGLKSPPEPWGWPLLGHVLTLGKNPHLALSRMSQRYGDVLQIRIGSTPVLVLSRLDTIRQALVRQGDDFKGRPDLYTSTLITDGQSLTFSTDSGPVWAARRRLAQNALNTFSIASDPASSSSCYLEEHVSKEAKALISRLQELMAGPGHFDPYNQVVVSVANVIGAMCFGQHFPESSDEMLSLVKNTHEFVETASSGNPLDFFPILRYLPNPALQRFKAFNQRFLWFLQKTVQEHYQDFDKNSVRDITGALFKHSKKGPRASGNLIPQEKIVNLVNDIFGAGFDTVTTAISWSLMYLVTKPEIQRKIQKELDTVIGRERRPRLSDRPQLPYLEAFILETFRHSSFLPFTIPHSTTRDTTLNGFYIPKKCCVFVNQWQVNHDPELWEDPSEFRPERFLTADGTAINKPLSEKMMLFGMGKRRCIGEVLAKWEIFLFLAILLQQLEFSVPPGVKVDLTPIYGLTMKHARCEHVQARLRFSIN
# Cytochrome P450 2A6 = target: T4, Cytochrome P450 2A6 (Homo sapiens, UniProt P11509); assay: Inhibition of CYP2A6 at 10 to 20 uM; type: ADME
# T4 sequence (P11509 whole entry): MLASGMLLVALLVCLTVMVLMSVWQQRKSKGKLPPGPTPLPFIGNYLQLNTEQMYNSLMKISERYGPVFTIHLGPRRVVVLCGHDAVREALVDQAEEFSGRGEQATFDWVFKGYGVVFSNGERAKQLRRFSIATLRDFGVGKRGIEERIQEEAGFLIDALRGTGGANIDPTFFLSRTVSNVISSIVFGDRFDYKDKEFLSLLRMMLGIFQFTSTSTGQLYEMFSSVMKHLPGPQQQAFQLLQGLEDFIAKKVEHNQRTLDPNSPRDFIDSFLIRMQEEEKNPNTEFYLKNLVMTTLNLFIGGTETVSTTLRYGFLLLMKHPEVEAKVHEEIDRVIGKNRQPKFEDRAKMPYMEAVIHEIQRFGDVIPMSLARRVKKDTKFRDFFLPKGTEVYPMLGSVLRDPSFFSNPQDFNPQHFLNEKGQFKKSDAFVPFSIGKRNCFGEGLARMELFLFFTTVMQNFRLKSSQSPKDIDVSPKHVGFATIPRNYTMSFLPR
# Cytochrome P450 2C19 = Cytochrome P450 2C19 (Homo sapiens, UniProt P33261); assay: Inhibition of CYP2C19 at 10 to 20 uM; type: ADME
# Chain of Cytochrome P450 2C19 (P33261 whole entry): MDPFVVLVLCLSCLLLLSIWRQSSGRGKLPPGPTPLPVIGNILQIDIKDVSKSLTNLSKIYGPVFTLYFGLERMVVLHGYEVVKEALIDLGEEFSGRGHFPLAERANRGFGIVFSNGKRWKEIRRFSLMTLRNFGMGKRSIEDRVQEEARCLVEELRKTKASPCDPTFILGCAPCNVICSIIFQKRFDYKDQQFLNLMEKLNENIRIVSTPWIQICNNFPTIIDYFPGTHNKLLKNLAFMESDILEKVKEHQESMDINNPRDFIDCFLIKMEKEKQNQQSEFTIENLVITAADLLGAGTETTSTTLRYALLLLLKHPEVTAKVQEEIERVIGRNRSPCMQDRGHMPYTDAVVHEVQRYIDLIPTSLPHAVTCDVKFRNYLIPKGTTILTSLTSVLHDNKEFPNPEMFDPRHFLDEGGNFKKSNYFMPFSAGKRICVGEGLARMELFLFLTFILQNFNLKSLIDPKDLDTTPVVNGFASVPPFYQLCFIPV
# Cytochrome P450 2C9 = Cytochrome P450 2C9 (Homo sapiens, UniProt P11712); assay: Inhibition of CYP2C9 at 10 to 20 uM; type: ADME
# Chain of Cytochrome P450 2C9 (P11712 whole entry): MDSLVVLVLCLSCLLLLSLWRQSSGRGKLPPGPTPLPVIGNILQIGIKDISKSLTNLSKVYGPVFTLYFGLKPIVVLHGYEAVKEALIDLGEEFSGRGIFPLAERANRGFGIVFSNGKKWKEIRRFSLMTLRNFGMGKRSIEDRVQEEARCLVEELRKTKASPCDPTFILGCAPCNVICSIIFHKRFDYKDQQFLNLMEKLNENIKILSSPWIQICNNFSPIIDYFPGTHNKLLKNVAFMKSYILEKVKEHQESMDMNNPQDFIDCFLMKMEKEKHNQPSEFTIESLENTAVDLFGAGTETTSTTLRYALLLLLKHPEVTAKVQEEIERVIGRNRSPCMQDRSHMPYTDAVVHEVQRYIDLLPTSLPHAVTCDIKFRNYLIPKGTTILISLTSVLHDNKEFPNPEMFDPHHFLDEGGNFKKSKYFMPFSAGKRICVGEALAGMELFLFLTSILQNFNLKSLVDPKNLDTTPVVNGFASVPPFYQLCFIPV
# Cytochrome P450 2D6 = Cytochrome P450 2D6 (Homo sapiens, UniProt P10635); assay: Inhibition of CYP2D6 at 10 to 20 uM; type: ADME
# Chain of Cytochrome P450 2D6 (P10635 whole entry): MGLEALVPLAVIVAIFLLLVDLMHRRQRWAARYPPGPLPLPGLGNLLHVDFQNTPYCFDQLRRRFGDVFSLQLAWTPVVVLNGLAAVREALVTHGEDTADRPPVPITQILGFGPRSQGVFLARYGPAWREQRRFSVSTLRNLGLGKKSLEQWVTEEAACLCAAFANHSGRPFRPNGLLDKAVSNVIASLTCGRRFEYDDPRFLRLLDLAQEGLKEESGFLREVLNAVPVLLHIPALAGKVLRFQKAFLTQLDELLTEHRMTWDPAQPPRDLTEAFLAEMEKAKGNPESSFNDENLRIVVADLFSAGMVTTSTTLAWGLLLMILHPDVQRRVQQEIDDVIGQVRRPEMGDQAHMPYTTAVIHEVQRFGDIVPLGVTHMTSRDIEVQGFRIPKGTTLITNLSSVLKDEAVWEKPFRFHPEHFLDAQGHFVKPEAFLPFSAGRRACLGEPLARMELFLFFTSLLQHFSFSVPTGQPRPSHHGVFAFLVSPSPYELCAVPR
# Cytochrome P450 2E1 = Cytochrome P450 2E1 (Homo sapiens, UniProt P05181); assay: Inhibition of CYP2E1 at 10 to 20 uM; type: ADME
# Chain of Cytochrome P450 2E1 (P05181 whole entry): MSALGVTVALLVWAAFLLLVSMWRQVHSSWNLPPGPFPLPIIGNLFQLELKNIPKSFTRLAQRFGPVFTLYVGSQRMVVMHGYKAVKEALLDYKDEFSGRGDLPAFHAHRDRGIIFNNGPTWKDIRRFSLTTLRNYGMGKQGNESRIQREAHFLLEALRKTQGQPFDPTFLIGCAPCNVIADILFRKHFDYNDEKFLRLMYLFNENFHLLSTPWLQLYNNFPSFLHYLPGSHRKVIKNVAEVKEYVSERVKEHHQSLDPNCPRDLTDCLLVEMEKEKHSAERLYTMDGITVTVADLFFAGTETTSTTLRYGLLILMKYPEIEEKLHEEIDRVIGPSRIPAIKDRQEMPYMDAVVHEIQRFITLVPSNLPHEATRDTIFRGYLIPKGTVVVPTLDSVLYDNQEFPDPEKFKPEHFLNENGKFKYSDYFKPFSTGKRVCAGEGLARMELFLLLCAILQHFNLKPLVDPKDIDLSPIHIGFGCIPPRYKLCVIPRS
# Cytochrome P450 3A4 = Cytochrome P450 3A4 (Homo sapiens, UniProt P08684); assay: Inhibition of CYP3A4 at 10 to 20 uM; type: ADME
# Chain of Cytochrome P450 3A4 (P08684 whole entry): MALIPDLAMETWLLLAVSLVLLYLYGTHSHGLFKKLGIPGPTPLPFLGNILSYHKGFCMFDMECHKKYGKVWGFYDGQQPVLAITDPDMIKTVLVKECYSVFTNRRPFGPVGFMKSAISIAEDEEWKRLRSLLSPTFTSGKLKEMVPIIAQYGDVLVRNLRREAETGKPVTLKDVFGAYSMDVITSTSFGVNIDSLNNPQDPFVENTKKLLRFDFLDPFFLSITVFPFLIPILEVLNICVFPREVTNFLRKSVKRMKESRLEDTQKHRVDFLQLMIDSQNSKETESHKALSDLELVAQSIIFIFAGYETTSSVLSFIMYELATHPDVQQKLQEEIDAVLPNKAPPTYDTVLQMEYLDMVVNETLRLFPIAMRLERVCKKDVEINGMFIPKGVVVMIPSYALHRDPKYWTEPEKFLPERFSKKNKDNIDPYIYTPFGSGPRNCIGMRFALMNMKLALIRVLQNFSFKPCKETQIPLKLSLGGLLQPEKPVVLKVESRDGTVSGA
# [18] = Bioavailability in dog; type: ADME, organism-based, Canis lupus familiaris; conditions: in vivo
# [19] = Solubility in water at pH 7; type: physicochemical
# [20] = Photostability of the UV light irradiated compound; type: ADME
# Rattus norvegicus [21] = assay: CNS toxicity assessed as hypoactivity in rat at 9.4 mg/kg; type: organism-based; set-up: dose 9.4 mg/kg; conditions: in vivo
# Rattus norvegicus [22] = assay: CNS toxicity assessed as piloerection in rat at 9.4 mg/kg; type: organism-based; set-up: dose 9.4 mg/kg; conditions: in vivo
# Rattus norvegicus [23] = assay: CNS toxicity assessed as hypoactivity in rat at 2.8 mg/kg; type: organism-based; set-up: dose 2.8 mg/kg; conditions: in vivo
# Rattus norvegicus [24] = assay: CNS toxicity assessed as piloerection in rat at 2.8 mg/kg; type: organism-based; set-up: dose 2.8 mg/kg; conditions: in vivo
# Plasma [25] = assay: Drug level in rat plasma at 0.1 mg/kg; type: ADME, organism-based; set-up: dose 0.1 mg/kg; conditions: in vivo
fraction unbound [1],fraction unbound [2],Kp [3],half-life [4],Vbeta (Rattus norvegicus [5]),clearance [6],bioavailability [7],Drug uptake (Brain [8]),Kp [9],Drug uptake (Brain [10]),fraction unbound [11],SMILES,Activity (Rattus norvegicus [12]),Activity (Rattus norvegicus [13]),Activity (Rattus norvegicus [14]),also measured
0.45,0.3,1.6,5.3 h,6.3 L/kg,14 mL/min/kg,90%,174 ng/g,1.5,440 ng/g,0.4,Cc1cc2ncc(-c3ccc4cc(CCN5CCC[C@H]5C)ccc4n3)c(C)n2n1,Active,Active,Active,Cp (Plasma [15]): 19.2 ng/mL; inhibition at 10 µM (L-type calcium channel): 63%; inhibition [16]: 74%; inhibition [17]: 69%; inhibition (Homo sapiens): 96%; Activity (Cytochrome P450 1A2): Not Active; Activity (Cytochrome P450 2A6): Not Active; Activity (Cytochrome P450 2C19): Not Active; Activity (Cytochrome P450 2C9): Not Active; Activity (Cytochrome P450 2D6): Not Active; Activity (Cytochrome P450 2E1): Not Active; Activity (Cytochrome P450 3A4): Not Active; bioavailability [18]: 72%; solubility [19]: 8.7 mg/mL; Activity [20]: Not Active; Activity (Rattus norvegicus [21]): Toxic; Activity (Rattus norvegicus [22]): Toxic; Activity (Rattus norvegicus [23]): Non-toxic; Activity (Rattus norvegicus [24]): Non-toxic
0.5,0.38,1.8,1.7 h,9 L/kg,61.7 mL/min/kg,58%,,,425 ng/g,0.42,Cc1nn(C)cc1-c1ccc2cc(CCN3CCC[C@H]3C)ccc2n1,Active,Active,Active,Cp (Plasma [25]): 2.5 ng/mL; inhibition (Homo sapiens): 86%; Activity (Cytochrome P450 1A2): Not Active; Activity (Cytochrome P450 2A6): Not Active; Activity (Cytochrome P450 2C19): Not Active; Activity (Cytochrome P450 2C9): Not Active; Activity (Cytochrome P450 2D6): Not Active; Activity (Cytochrome P450 2E1): Not Active; Activity (Cytochrome P450 3A4): Not Active; bioavailability [18]: 77%; solubility [19]: 21 mg/mL; Activity [20]: Not Active; Activity (Rattus norvegicus [21]): Toxic; Activity (Rattus norvegicus [23]): Non-toxic
,,,2.4 h,4.1 L/kg,19.7 mL/min/kg,75%,1659 ng/g,23,,,Cc1c(-c2ccc3cc(CCN4CCC[C@H]4C)ccc3n2)cnn1-c1ccccn1,,,,
,,,4 h,8.5 L/kg,24.2 mL/min/kg,98%,718 ng/g,16,,,Cc1nc(N2CCCC2)ncc1-c1ccc2cc(CCN3CCC[C@H]3C)ccc2n1,Active,,,

# Second part, the compound before the results:
SMILES,fraction unbound [1],fraction unbound [2],Kp [3],half-life [4],Vbeta (Rattus norvegicus [5]),clearance [6],bioavailability [7],Drug uptake (Brain [8]),Kp [9],Drug uptake (Brain [10]),fraction unbound [11],Activity (Rattus norvegicus [12]),Activity (Rattus norvegicus [13]),Activity (Rattus norvegicus [14]),also measured
O=C(c1ccc(OCCCc2c[nH]cn2)cc1)C1CC1,,,,,,,,,,,,Active,,,
C[C@@H]1CCCN1CCc1cc2cc(-c3ccc(C#N)cc3)ccc2o1,0.06,0.06,,,11.6 L/kg,25 mL/min/kg,,1728 ng/g,,3082 ng/g,0.09,,,,
CCOc1ccc(-n2ncc(-c3ccc4cc(CCN5CCC[C@H]5C)ccc4n3)c2C)nn1,0.21,0.11,,8.3 h,7.4 L/kg,8.83 mL/min/kg,70%,3242 ng/g,42,,,Active,Active,Active,
Cc1nc2ncccc2cc1-c1ccc2cc(CCN3CCC[C@H]3C)ccc2n1,0.5,0.39,0.4,2 h,9.2 L/kg,42.3 mL/min/kg,30%,,,50 ng/g,0.57,Active,,,
